Assay results published in BindingDB's records for doi:10.1021/jm950797i (Medichem Research, 1996).

Assays:
[1] = target: T1, Gag-Pol polyprotein [489-587] (Human immunodeficiency virus 1, UniProt P04585); assay: Inhibitory activity against DNA -dependent DNA polymerase (DDDP) of HIV-1 RT Nucleic Acid polymerase
T1 construct: 489-587
Method in brief: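 Dimeric (p66/p51) HIV-1 RT in the RT buffer, reacted 1 h at 37 °C. Template was activated calf thymus DNA (final 20 µg/mL), with dATP, dCTP and dGTP each at final 50 µM plus 5 µCi [3H]TTP. Acid-insoluble label was counted by scintillation. Prescreened at 200 µg/mL, then 10 half-log concentrations in duplicate; IC50 read from dose-response curves.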

[2] = target: T1, Gag-Pol polyprotein [489-587]; assay: Inhibitory activity against RNA-dependent DNA polymerase (RDDP) of HIV-1 RT Nucleic Acid polymerase
Method in brief: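 Purified dimeric (p66/p51) HIV-1 RT (0.08 µg) in pH 8.0 Tris-HCl with KCl, MgCl2, DTT, glutathione, EGTA and BSA. Template-primer was 41 µM poly(rA) with 9.5 µM oligo(dT), plus 20 µM TTP and [3H]TTP. Incubated 1 h at 37 °C, stopped at 80 °C, and counted on filters. Prescreened at 200 µg/mL; IC50 taken from 10 half-log doses in duplicate.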

[3] = target: T1, Gag-Pol polyprotein [489-587]; assay: Inhibitory activity against TIBO-resistant HIV-1 RT Nucleic Acid polymerase

SMILES	IC50 [1] [µM]	IC50 [2] [µM]	IC50 [3] [µM]
CCCc1cc(=O)oc2c3c(c4c(c12)OC(C)(C)C=C4)O[C@@H](C)[C@H](C)[C@@H]3O	156	27.8	–
CCCc1cc(=O)oc2c3c(c4c(c12)OC(C)(C)C=C4)O[C@@H](C)C(C)[C@@H]3O (stereo partly drawn) [(10S,12S)-12-Hydroxy-6,6,10,11-tetramethyl-4-propyl-11,12-dihydro-6H,10H-dipyrano[2,3-f;2',3'-h]chromen-2-one]	0.7	0.97	17.6
CCCc1cc(=O)oc2c3c(c4c(c12)OC(C)(C)C=C4)O[C@H](C)[C@@H](C)[C@@H]3O [(10R,11S,12S)-12-Hydroxy-6,6,10,11-tetramethyl-4-propyl-11,12-dihydro-6H,10H-dipyrano[2,3-f;2',3'-h]chromen-2-one]	0.38	–	10.1
